The results in this text go back to PMC10883374 (Science Advances, 2022).

In test [1] the target is T1, D202A hSAMTOR interaction with GATOR1-KICSTOR (Homo sapiens, UniProt Q1RMZ1, D202A).
T1 sequence (Q1RMZ1 1-405 D202A): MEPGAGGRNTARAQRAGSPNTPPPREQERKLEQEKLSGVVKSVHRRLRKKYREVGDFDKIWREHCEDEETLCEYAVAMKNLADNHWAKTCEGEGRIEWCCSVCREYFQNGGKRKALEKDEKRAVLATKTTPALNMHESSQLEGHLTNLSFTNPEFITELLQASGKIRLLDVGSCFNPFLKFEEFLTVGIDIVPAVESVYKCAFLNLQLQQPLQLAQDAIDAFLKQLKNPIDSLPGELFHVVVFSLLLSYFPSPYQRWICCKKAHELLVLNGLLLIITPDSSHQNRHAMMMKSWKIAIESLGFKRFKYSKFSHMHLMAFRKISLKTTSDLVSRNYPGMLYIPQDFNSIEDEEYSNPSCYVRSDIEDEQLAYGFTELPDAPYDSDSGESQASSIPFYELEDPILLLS
Put plainly: Co-IP of Flag-hSAMTOR-D202A with HA-Nprl3 and Myc-Kaptin with or without SAM. The class given is biochemical. The following applies: HEK 293T cell lysates, 0.5 mM SAM.

In test [2] the target is dSAMTOR (WT, full-length) (Drosophila melanogaster, UniProt Q9W138). The test is described as follows: ITC ligand binding, WT dSAMTOR. Summed up:
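Full-length dSAMTOR was expressed as His6-SUMO fusion in E. coli BL21 (DE3), Ni-NTA purified, tag-cleaved, then gel-filtered into 10 mM Hepes pH 7.5, 150 mM NaCl, 1 mM DTT. ITC ran at 25°C: 20 × 2 µl injections of 1 mM SAM or SAH into 0.2 mM protein, discarding an initial 0.8 µl injection, with a buffer background titration. Single-site nonlinear least-squares fit gave ΔH, n and Kd.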

The target of test [3] is T2, D190A hSAMTOR interaction with GATOR1-KICSTOR (Homo sapiens, UniProt Q1RMZ1, D190A).
T2 sequence (Q1RMZ1 1-405 D190A): T1 sequence (Q1RMZ1 1-405 D202A) with D190A, A202D
Put plainly: Co-IP of Flag-hSAMTOR-D190A with HA-Nprl3 and Myc-Kaptin with or without SAM. In kind it is biochemical. The following applies: HEK 293T cell lysates, 0.5 mM SAM.

The target of test [4] is T3, hSAMTOR MTase domain (residues 91 to 405) interaction with GATOR1-KICSTOR (Homo sapiens, UniProt Q1RMZ1).
T3 sequence (Q1RMZ1 91-405): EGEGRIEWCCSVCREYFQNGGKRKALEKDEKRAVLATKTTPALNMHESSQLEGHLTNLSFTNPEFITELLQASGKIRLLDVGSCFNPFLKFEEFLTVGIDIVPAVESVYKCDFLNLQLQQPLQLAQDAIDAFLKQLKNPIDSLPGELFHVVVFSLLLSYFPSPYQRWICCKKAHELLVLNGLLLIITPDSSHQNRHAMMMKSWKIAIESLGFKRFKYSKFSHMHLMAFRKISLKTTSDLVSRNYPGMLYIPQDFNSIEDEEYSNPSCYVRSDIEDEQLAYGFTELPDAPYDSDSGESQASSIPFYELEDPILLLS
T3 sequence (Q12980 1-569 partner): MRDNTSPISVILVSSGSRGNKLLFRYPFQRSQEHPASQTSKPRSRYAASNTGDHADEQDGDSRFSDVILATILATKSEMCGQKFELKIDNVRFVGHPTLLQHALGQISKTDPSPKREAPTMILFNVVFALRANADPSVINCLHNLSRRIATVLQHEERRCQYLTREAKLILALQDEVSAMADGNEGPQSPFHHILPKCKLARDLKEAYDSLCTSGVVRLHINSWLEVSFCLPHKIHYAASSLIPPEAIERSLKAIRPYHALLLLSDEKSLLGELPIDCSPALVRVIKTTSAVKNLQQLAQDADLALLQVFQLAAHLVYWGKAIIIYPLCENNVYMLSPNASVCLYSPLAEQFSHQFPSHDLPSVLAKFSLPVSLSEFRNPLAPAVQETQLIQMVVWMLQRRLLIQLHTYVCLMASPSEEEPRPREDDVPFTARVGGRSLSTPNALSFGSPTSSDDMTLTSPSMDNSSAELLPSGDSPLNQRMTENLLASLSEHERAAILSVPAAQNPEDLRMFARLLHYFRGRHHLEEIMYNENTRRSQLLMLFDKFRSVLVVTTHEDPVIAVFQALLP
T3 sequence (Q9Y664 1-436 partner): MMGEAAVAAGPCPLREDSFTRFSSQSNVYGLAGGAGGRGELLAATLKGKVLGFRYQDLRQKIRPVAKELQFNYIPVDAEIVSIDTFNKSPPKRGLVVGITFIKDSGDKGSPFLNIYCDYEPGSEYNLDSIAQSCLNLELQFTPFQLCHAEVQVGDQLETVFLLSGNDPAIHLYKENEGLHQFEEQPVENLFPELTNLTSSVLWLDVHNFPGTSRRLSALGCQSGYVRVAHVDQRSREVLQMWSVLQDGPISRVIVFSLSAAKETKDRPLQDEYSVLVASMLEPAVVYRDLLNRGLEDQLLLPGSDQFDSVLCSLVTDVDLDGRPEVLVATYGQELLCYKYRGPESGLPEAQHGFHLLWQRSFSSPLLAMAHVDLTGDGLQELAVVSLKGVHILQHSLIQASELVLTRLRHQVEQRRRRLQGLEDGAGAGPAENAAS
Put plainly: Co-IP of hSAMTOR C-terminal MTase domain. The following applies: hSAMTOR CTD alone, HEK 293T cell lysates, 0.5 mM SAM. In kind it is biochemical.

Another test has as its target F135A mutant dSAMTOR (Drosophila melanogaster, UniProt Q9W138, F135A). The test is described as follows: ITC ligand binding, F135A dSAMTOR. Summed up:
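Tag-free dSAMTOR, expressed as His6-SUMO fusion in E. coli BL21(DE3), purified by Ni-NTA and gel filtration into 10 mM Hepes pH 7.5, 150 mM NaCl, 1 mM DTT. At 25°C, 1 mM SAM or SAH was titrated into 0.2 mM protein over 20 injections, with a background titration into buffer. Single-site fit gave Kd, ΔH and n; ΔG and ΔS were calculated. Runs: three for measurable binding, two for undetectable binding.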

The structures appear in SMILES notation. Substitutions are numbered along the chain they refer to.

Chain of F135A mutant dSAMTOR (Q9W138 whole entry F135A, the tested form may be a part): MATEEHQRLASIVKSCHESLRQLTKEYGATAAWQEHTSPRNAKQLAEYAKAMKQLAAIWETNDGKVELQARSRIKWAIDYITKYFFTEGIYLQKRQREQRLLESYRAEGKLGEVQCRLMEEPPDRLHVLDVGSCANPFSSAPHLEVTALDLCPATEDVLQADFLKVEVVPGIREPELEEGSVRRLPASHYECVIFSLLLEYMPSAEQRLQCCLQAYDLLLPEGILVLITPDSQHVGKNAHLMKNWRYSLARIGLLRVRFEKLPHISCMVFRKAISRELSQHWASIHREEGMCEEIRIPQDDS
Chain of dSAMTOR (WT, full-length) (Q9W138 whole entry, the tested form may be a part): as the sequence (Q9W138 whole entry F135A, the tested form may be a part) above, with A135F counted along it

In the case of `C[S+](CC[C@H](N)C(=O)[O-])C[C@H]1O[C@@H](n2cnc3c(N)ncnc32)[C@H](O)[C@@H]1O` (some centres unmarked) [SAM, S-adenosylmethionine], the “effect of SAM on interaction of hSAMTOR with GATOR1-KICSTOR (co-IP)” value in test [1] was “comparable interactions with GATOR1 and KICSTOR in both the absence and presence of SAM”; in test [3] it was “comparable interactions with GATOR1 and KICSTOR in both the absence and presence of SAM”. In addition, the Kd – broadly, the constant that tells how readily two partners part at equilibrium – in test [2] is 10.7 ± 0.88 µM; at F135A mutant dSAMTOR it was 6.46 ± 0.4 µM. Moreover, the TΔS in test [2] (ITC, 25°C, WT dSAMTOR) turned out to be 4.66 kcal/mol. Further, the n value in test [2] (ITC, 25°C, WT dSAMTOR) is reported as 0.75 ± 0.08; on F135A mutant dSAMTOR (ITC, 25°C, F135A dSAMTOR) it was 0.79 ± 0.01. Also, the ΔH in test [2] (ITC, 25°C, WT dSAMTOR) was -2.12 ± 0.05 kcal/mol; on F135A mutant dSAMTOR (ITC, 25°C, F135A dSAMTOR), -5.24 ± 0.11 kcal/mol. Also, the “effect of SAM on interaction of the MTase domain with GATOR1-KICSTOR (co-IP)” value in test [4] is “no apparent effect”. Further, on F135A mutant dSAMTOR (F135A vs WT dSAMTOR, ITC), the “increase of binding affinity compared to the WT dSAMTOR” value was < 2 fold.
